This passage reports EC50 results from ChEMBL document CHEMBL4196182, “Hexaricins, Pradimicin-like Polyketides from a Marine Sediment-Derived Streptosporangium sp. and Their Antioxidant Effects” (J Nat Prod, 2018).

As a reminder, the EC50 is the concentration giving half of the maximal effect.

Assay type in all cases: functional
A short description of assay [1]: Antioxidant activity assessed as hydroxyl radical scavenging activity incubated for 10 mins in presence of salicylic acid. In short, it runs like this:
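Modified Smirnoff method. Equal volumes of sample in MeOH, FeSO4 (6 mM) and ethanolic salicylic acid (6 mM), then H2O2 (6 mM), giving final sample levels of 0.2−1 mg/mL. Held 10 min at room temperature, then read at 510 nm. Scavenging % uses blanks with and without H2O2 against the negative control. EC50 taken at 50% scavenging. Repeated at least three times, mean ± standard deviation.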

Assay [2] can be described thus: Antioxidant activity assessed as superoxide anion radical scavenging activity incubated for 20 mins measured every 30 secs for 5 mins in presence of pyrogallol.
The nature of assay [3]: Antioxidant activity assessed as DPPH radical scavenging activity incubated for 30 mins by UV/visible spectrophotometric analysis. In short, it runs like this:
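Test samples in MeOH at 1.875−120 μg/mL reacted with DPPH in MeOH (negative control DPPH 0.1 mM). Absorbance read at 517 nm; scavenging % computed against the DPPH-only control, correcting for sample absorbance without DPPH. EC50 is the concentration giving 50% scavenging. Independent repeats at least three times, reported as mean ± standard deviation.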
Background: DPPH is a stable violet radical that fades when it is reduced.

In the case of `COc1c2c(c(O)c3c1[C@H](O)Cc1cc4c(c(O)c1-3)C(=O)O[C@H](C)C4)C(=O)c1cccc(O)c1C2=O`, the EC50 is 723 µM in assay [1], 589 µM in assay [2] and 21 µM in assay [3].
The matching figures for `COc1c2c(c(O)c3c1C(=O)c1c(O)cccc1C3=O)-c1c(cc3c(c1O)C(=O)OC(C)(O)C3)CC2` (centres undefined): 619 µM, 83 µM and 2.9 µM.
The matching figures for `COc1c2c(c(O)c3c1[C@H](O)Cc1cc(CC(C)=O)c(C(=O)O)c(O)c1-3)C(=O)c1cccc(O)c1C2=O`: 840 µM, 681 µM and 25 µM.
For the molecule `COc1c2c(c(O)c3c1C(=O)c1c(O)cccc1C3=O)-c1c(cc3c(c1O)C(=O)OC(C)(OC)C3)CC2` (centres undefined), the EC50 turned out to be 519 µM in assay [1], 139 µM in assay [2] and 2.7 µM in assay [3].
On the same counts, the results for `CC(C)(C)c1cc(O)ccc1O` [E319] are 1920 µM, 482 µM and 10 µM.
The matching figures for `CCC(=O)O[C@@H]1Cc2cc3c(c(O)c2-c2c(O)c4c(c(OC)c21)C(=O)c1c(O)cccc1C4=O)C(=O)O[C@H](C)C3`: 831 µM, 754 µM and 30 µM.
Turning to `COc1c2c(c(O)c3c1C(=O)c1c(O)cccc1C3=O)-c1c(cc3c(c1O)C(=O)O[C@H](C)C3)CC2`, the concentration for a half-maximal effect (EC50) came out at 1530 µM in assay [1], 1100 µM in assay [2] and 42 µM in assay [3].
The matching figures for `COc1c2c(c(O)c3c1[C@H](OC(=O)C(C)C)Cc1cc4c(c(O)c1-3)C(=O)O[C@H](C)C4)C(=O)c1cccc(O)c1C2=O`: 804 µM, 746 µM and 30 µM.
